The source of these data is ChEMBL document CHEMBL4837261, “Optimization of TopoIV Potency, ADMET Properties, and hERG Inhibition of 5-Amino-1,3-dioxane-Linked Novel Bacterial Topoisomerase Inhibitors: Identification of a Lead with In Vivo Efficacy against MRSA” (J Med Chem, 2021).

For orientation: half-life means how long it takes for the measured level to halve. The term pIC50 denotes the IC50 on a negative log10 scale, so that one unit is a factor of ten. By MIC is commonly meant the lowest concentration found to suppress growth. The MIC50 is an inhibitory concentration at the 50% level, which refers to growth in some studies and to a panel of isolates in others. The term MIC90 denotes an inhibitory concentration at the 90% level, which refers to growth in some studies and to a panel of isolates in others. Higher therefore signals weaker potency. As a reminder, the inhibition is the percentage by which the read-out fell short of the control.

A short description of data set [1]: Metabolic stability in CD1 mouse liver microsomes assessed as intrinsic clearance at 2 uM measured up to 120 mins by LC-MS/MS analysis. Format: ADME, Microsome. The following applies: 2 h.
The nature of data set [2]: Metabolic stability in CD1 mouse liver microsomes assessed as half life at 2 uM measured up to 120 mins by LC-MS/MS analysis. It is filed as ADME, Microsome. In general terms: Liver microsomes are vesicles of endoplasmic reticulum, rich in cytochrome P450 enzymes.
In data set [3] the target is Voltage-gated inwardly rectifying potassium channel KCNH2 (Homo sapiens, UniProt Q12809). The data set can be described thus: Inhibition of human ERG. An outline of the steps:
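hERG channel inhibition was measured on the IonWorks Barracuda automated patch system. IC50 came from eight-point concentration–response curves with four replicates per concentration.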

Data set [4] in a line: Plasma protein binding in mouse. Format: ADME, cell-free. The following applies: read-out: PPB (converted). The essentials: (§1)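 Run at Charles River (Worcester). Plasma protein binding was measured in mouse, dog and human plasma. Thermodynamic solubility was measured in buffer at pH 7.4.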
Data set [5] is described as follows: Plasma protein binding in dog. The following applies: read-out: PPB (converted). It is filed as ADME, cell-free, Canis lupus familiaris. The essentials:
as §1

Data set [6] is described as follows: Plasma protein binding in human. The following applies: read-out: PPB (converted). It is filed as ADME, cell-free. The essentials:
as §1

A short description of data set [7]: Thermodynamic solubility of the compound at pH 7.4. The following applies: buffer, read-out: Therm_solubility. Format: physicochemical. The essentials: as §1
Data set [8] relates to Staphylococcus aureus. The experiment in a line: Antibacterial activity against fluoroquinolone-resistant methicillin-resistant Staphylococcus aureus by CLSI method. It is filed as functional. The essentials:
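MICs against ciprofloxacin-resistant MRSA USA300, determined following CLSI guidelines. Each determination was run at least in triplicate, and observed ranges were reported where appropriate.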

In data set [9] the test system is Staphylococcus aureus. The data set can be described thus: Antibacterial activity against Staphylococcus aureus ATCC 29213 by CLSI method. It is filed as functional.
In data set [10] the test system is Staphylococcus aureus. The experiment in a line: Antibacterial activity against methicillin-resistant Staphylococcus aureus USA300 by CLSI method. It is filed as functional.
For data set [11], the system named is Staphylococcus aureus. The experiment in a line: Antibacterial activity against cystic fibrosis isolate Staphylococcus aureus by CLSI method. It is filed as functional.
The subject of data set [12] is Staphylococcus aureus. The data set can be described thus: Antibacterial activity against Staphylococcus aureus by CLSI method. It is filed as functional. An outline of the steps: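 MICs were determined by broth microdilution per CLSI guidelines, in triplicate at minimum. Strains were S. aureus ATCC 29213, MRSA USA300 and a cystic fibrosis respiratory isolate, and ranges are given where seen.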

A further data set concerns Enterococcus sp. The data set can be described thus: Antibacterial activity against Enterococcus sp. by CLSI method. It is filed as functional.
The next data set concerns Streptococcus pneumoniae. The data set can be described thus: Antibacterial activity against Streptococcus pneumoniae by CLSI method. It is filed as functional.
Another data set concerns Acinetobacter baumannii. The data set can be described thus: Antibacterial activity against Acinetobacter baumannii by CLSI method. Format: functional.
The test system of another data set is Bacillus anthracis. The data set can be described thus: Antibacterial activity against Bacillus anthracis by CLSI method. Format: functional.
The next data set deals with DNA gyrase (Staphylococcus aureus, UniProt P0A0K8+P20831). The experiment in a line: Inhibition of Staphylococcus aureus Gyrase supercoiling activity assessed as reduction in supercoiling pBR322 DNA by measuring relaxation by bromophenol blue staining based TAE gel method. Format: protein-complex assay.
The target in a further data set is Topoisomerase IV (Staphylococcus aureus, UniProt P0C1S7+P0C1U9). The data set can be described thus: Inhibition of Staphylococcus aureus topoisomerase IV decatenation activity using kDNA as substrate by ethidium bromide/bromophenol blue staining based agarose gel electrophoresis analysis. Format: protein-complex assay.
The subject of data set [13] is Staphylococcus aureus. The data set can be described thus: Antibacterial activity against Staphylococcus aureus 3527 by CLSI method. Format: functional.
In data set [14] the test system is Staphylococcus aureus. The experiment in a line: Antibacterial activity against Staphylococcus aureus harbouring GyrA D83N mutant by CLSI method. It is filed as functional.
Data set [15] can be described thus: Growth inhibition of human K/VP.5 cells incubated for 48 hrs by NBTI cell counting analysis. Format: functional. Particulars: K562, 48 h.
Data set [16] can be described thus: Half life in ICR (CD-1) mouse at 10 mg/kg, iv measured up to 1440 mins by LC-MS/MS analysis. Format: ADME, organism-based. The following applies: in vivo. An outline of the steps:
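Male ICR (CD-1) mice, 22 ± 2 g, given the free base in DMSO/Solutol HS-15/0.9% NaCl (5/5/90, v/v/v), IV at 10 mg/kg or PO at 50 mg/kg; 24 mice per route, three per timepoint. Plasma was taken by cardiac puncture at 3–1440 min (IV) or 10–1440 min (PO), measured by LC-MS/MS, and parameters were derived by noncompartmental analysis.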

In data set [17] the test system is Staphylococcus aureus. The data set can be described thus: Selectivity index, ratio of IC50 for inhibition of Staphylococcus aureus topoisomerase IV decatenation activity to IC50 for inhibition of Staphylococcus aureus DNA gyrase supercoiling activity. An outline of the steps:
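Both IC50s were measured in gel-based assays with S. aureus enzymes: supercoiling inhibition for DNA gyrase and decatenation inhibition for TopoIV. The ratio is TopoIV IC50 divided by gyrase IC50.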

Another data set deals with HepaRG. The experiment in a line: Cytotoxicity against human HepaRG cells at 100 uM by ATP depletion assay. It is filed as cell-based. The essentials: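 An ATP depletion read-out in HepaRG cells gave cytotoxicity across 0.01–100 μM, reported as % cytotoxicity at 100 μM.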
For data set [18], the target named is 5-hydroxytryptamine receptor 2B (Homo sapiens) (UniProt P41595). The data set can be described thus: Displacement of [3H]Lysergic acid diethylamide from human recombinant 5HT2B receptor expressed in CHO-K1 cells at 100 uM by radioligand binding assay. It is filed as cell-based.
Data set [19] concerns the target Acetylcholinesterase (Homo sapiens) (UniProt P22303). The experiment in a line: Inhibition of human recombinant acetylcholinesterase receptor expressed in HEK293 cells at 100 uM by spectrophotometry. Format: cell-based.
Data set [20] can be described thus: Permeability of the compound from apical to basolateral side in human Caco-2 cells. Format: ADME, cell-based. The following applies: read-out: permeability.
Data set [21] can be described thus: Permeability of the compound from basolateral to apical side in human Caco-2 cells. Format: ADME, cell-based. Particulars: read-out: permeability. An outline of the steps: (§2)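 Run at RTI International. Covers plasma protein binding (mouse, human; percent free), CACO-2 permeability and efflux, and microsomal stability (mouse and human microsomes) giving half-life.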
A general note: Caco-2 monolayers are a common model of the intestinal barrier.

A short description of data set [22]: Metabolic stability in CD1 mouse microsomes assessed as half life. It is filed as ADME, Microsome.
Data set [23] is described as follows: Metabolic stability in human microsomes assessed as half life. It is filed as ADME, Microsome. The essentials:
as §2

In a further data set the target is CYP1A2 (Homo sapiens, UniProt P05177). The data set can be described thus: Inhibition of CYP1A2 (unknown origin) at 10 uM relative to control. Format: ADME.
The target of the next data set is CYP2B6 (Homo sapiens, UniProt P20813). The experiment in a line: Inhibition of CYP2B6 (unknown origin) at 10 uM relative to control. It is filed as ADME.
For the next data set, the target named is CYP2C8 (Homo sapiens, UniProt P10632). The data set can be described thus: Inhibition of CYP2C8 (unknown origin) at 10 uM relative to control. It is filed as ADME.
Another data set deals with CYP2C9 (Homo sapiens, UniProt P11712). The data set can be described thus: Inhibition of CYP2C9 (unknown origin) at 10 uM relative to control. Format: ADME.
Another data set deals with CYP2C19 (Homo sapiens, UniProt P33261). The data set can be described thus: Inhibition of CYP2C19 (unknown origin) at 10 uM relative to control. Format: ADME.
In another data set the target is CYP2D6 (Homo sapiens, UniProt P10635). The experiment in a line: Inhibition of CYP2D6 (unknown origin) at 10 uM relative to control. Format: ADME.

pIC50: −log10 of the molar value. Converted amounts (≈) assume the structure as drawn.

As for `COc1ccc2ncc(F)c(C(O)C[C@H]3OC[C@H](NCc4ccc5c(c4)OCCO5)CO3)c2c1` (mixture of isomers), the intrinsic clearance (CLint) in data set [1] was 835 µL/min/mg. Further, the half-life at 2 µM in [2] was found to be 6.54 min. Further, the pIC50 in data set [3] was 5.10; at DNA gyrase, 7.19; on Topoisomerase IV, 5.26; in data set [15] it was 4.62. The fraction unbound in data set [4], in data set [5] and in [6] was 0.11 each time. In addition, in data set [7], the solubility thermodynamic stood at 186 µM (≈ 87.5 µg/mL). For the same molecule, the MIC against Staphylococcus aureus [8] was determined as 0.25 µg/mL (≈ 0.531 µM); against Staphylococcus aureus [9], 0.125 µg/mL (≈ 0.266 µM); with Staphylococcus aureus [10], 0.125 µg/mL (≈ 0.266 µM); in the data set on Staphylococcus aureus [11], 0.125 µg/mL (≈ 0.266 µM); with Staphylococcus aureus [13], 0.125 µg/mL (≈ 0.266 µM); against Staphylococcus aureus [14] it was 2 µg/mL (≈ 4.25 µM). Besides, the MIC50 in the data set on Staphylococcus aureus [12] stood at 0.12 µg/mL (≈ 0.255 µM); against Enterococcus sp., 0.12 µg/mL (≈ 0.255 µM); against Streptococcus pneumoniae, 1 µg/mL (≈ 2.13 µM); in the data set on Acinetobacter baumannii, 32 µg/mL (≈ 68 µM); against Bacillus anthracis it was 2 µg/mL (≈ 4.25 µM). In the data set with Bacillus anthracis, this molecule had an MIC90 of 8 µg/mL (≈ 17 µM).
Take `COc1ccc2ncc(F)c(C[C@H](O)[C@@H]3CC[C@@H](NCc4cc5c(nn4)OCCS5)CO3)c2n1`: the half-life in data set [16] is 18.6 min.
Regarding `COc1ccc2ncc(F)c(C(O)C[C@H]3OC[C@H](NCc4cc5c(nn4)OCCS5)CO3)c2n1` (mixture of isomers), the MIC against Staphylococcus aureus [9] was found to be 0.5 µg/mL (≈ 1.02 µM); with Staphylococcus aureus [10], 1 µg/mL (≈ 2.04 µM); in the data set with Staphylococcus aureus [11], 0.5 µg/mL (≈ 1.02 µM); against Staphylococcus aureus [13], 0.5 µg/mL (≈ 1.02 µM); against Staphylococcus aureus [14], 8 µg/mL (≈ 16.3 µM). Further, the pIC50 is 6.62 at DNA gyrase and 4.96 on Topoisomerase IV. Moreover, the Ratio IC50 with Staphylococcus aureus [17] is 47. Besides, the Activity with HepaRG is on record as 17%. Also, the inhibition in data set [18] and in data set [19] was more than 45% in each case. For the same molecule, the Papp A→B in [20] turned out to be 7.85 ×10⁻⁶ cm/s. In addition, the Papp B→A in data set [21] worked out at 94.8 ×10⁻⁶ cm/s. Further, the results for the half-life in data set [22] and in [23] were 21 min and 26 min, respectively. Besides, the inhibition at 10 µM against CYP1A2, on CYP2B6, at CYP2C8, on CYP2C9, against CYP2C19 and against CYP2D6 was more than 50% throughout.
